Wee1 stabilizer – Wee1 degradation inhibitors, primary screen, cell-based, HeLa, Wee1K328M-luciferase, luminescence; Wee1-like protein kinase (Homo sapiens), P30291; HeLa Luc-Wee1K328M stability; 100% = proteasome inhibitor MG132 effect; reporter increase, % at 5 µM; hit rate 1.2% among 220,000; AID 1321, 2008;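 active = activation above the mean of all tested compounds plus 3 SD, set per screening run, cut at about 8.8% in these data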;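 note: cells exposed to compound for 20 h before luminescence read; 0% = DMSO alone and 100% = MG132 at 30 µM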
NPY-Y2 PAM-ag – NPY-Y2 potentiators or agonists, primary screen, cell-based; Neuropeptide Y receptor type 2 (Homo sapiens), P49146; cells expressing NPY-Y2, potentiator/agonist read-out; hit rate 0.45% among 220,000; activation, % at 3.6 µM; in the data active = activation above about 27%;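 note: cells stimulated with NPY near EC25 plus isoproterenol at EC100; 0% = vehicle plus submaximal agonist and 100% = vehicle plus saturating agonist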
NPY-Y2 antag – NPY-Y2 receptor antagonists, primary screen, cell-based. Neuropeptide Y receptor type 2 (Homo sapiens), P49146. NPY-Y2 expressing cells, antagonist mode. inhibition, % at 2.7 µM. hit rate 0.99% among 140,000. AID 793, 2007;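 note: 0% = vehicle with agonist challenge and 100% = reference antagonist with challenge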
NPY Y1 blocker – NPY-Y1 receptor antagonists, primary screen, cell-based; Neuropeptide Y receptor type 1 (Homo sapiens), P25929; HEK293-CNG Y1 cells, membrane potential fluorescence; NPY at EC95, then isoproterenol; inhibition, % at 3.6 µM; hit rate 1% among 200,000; AID 1040, 2008;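 active = inhibition above the campaign mean inhibition of all tested compounds plus 3 SD, cut at about 20% in these data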;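 note: 0% = DMSO wells given NPY plus isoproterenol and 100% = isoproterenol alone without NPY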
Target sequence (P25929 whole entry, looked up): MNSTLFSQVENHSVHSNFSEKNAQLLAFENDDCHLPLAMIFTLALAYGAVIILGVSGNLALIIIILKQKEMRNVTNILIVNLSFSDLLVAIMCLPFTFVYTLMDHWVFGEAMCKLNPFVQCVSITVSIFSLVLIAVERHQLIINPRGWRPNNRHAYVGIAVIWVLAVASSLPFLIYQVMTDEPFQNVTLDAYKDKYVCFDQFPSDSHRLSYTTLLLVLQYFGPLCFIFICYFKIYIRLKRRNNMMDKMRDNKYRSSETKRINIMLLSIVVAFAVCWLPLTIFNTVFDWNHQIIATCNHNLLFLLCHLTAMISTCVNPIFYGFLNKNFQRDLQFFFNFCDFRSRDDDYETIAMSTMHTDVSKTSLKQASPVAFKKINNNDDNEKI
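Test system: HEK293 cells co-expressing NPY Y1 receptor and cyclic-nucleotide gated channel; Also added: NPY (25 nM), isoproterenol (1 µM), Ro 20-1724 (25 µM); Compound dosing: one concentration, 3.6 µM, in 0.4% DMSO; Timing: dye 3 h, compound 60 min room temperature, stimulation 45 min; Technique: Membrane-potential fluorescent dye readout.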
Hsp70 activator – Hsp70 transcriptional activators, primary screen, cell-based, HeLa, Hsp70 promoter luciferase, luminescence, 10 µM; HeLa Hsp70 promoter luciferase reporter; scaled: vehicle 0, proteasome-inhibitor control 100%; hit rate 0.04% among 200,000; activation, % at 10 µM;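 active = activation above the mean across all tested compounds plus 3 SD, cutoff set per campaign, cut at about 5.5% in these data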;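 note: 100% = MG132 at 30 µM as the positive control and 0% = DMSO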
NPY1 pot ag – NPY-Y1 receptor potentiators or agonists, primary screen, cell-based; hit rate 0.37% among 220,000; activation, % at 3.6 µM; NPY-Y1 expressing cells, potentiator/agonist activation; AID 1304, 2008; in the data active = activation above about 33%, passing the limit was not always enough;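 note: cells stimulated with NPY at EC10 then isoproterenol at EC100; 0% = low agonist plus stimulus and 100% = saturating agonist plus stimulus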
NPY-Y1 ant conf – NPY-Y1 receptor antagonists, retest of hits, confirmation, HEK293-CNG cells, membrane potential fluorescence, triplicate | AID 1254, 2008 | cAMP; NPY challenge against isoproterenol-raised cAMP | shares compounds with NPY Y1 blocker | hit rate 21% among 1,200 | inhibition, % at 3.6 µM; in the data active = inhibition above about 20%;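 note: 0% = vehicle with agonist plus stimulus and 100% = stimulus alone without agonist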
NPY2 antag ctr – NPY-Y2 receptor antagonists, selectivity check, confirmation, counter-screen for NPY-Y1 antagonist project, HEK293-CNG cells, membrane potential fluorescence, triplicate; shares compounds with NPY Y1 blocker; antagonism; cells given NPY, then isoproterenol; inhibition, % at 3.6 µM; hit rate 28% among 1,200;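 note: 0% = DMSO with agonist challenge and 100% = reference antagonist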
An asterisk follows results filed as active; / = no result given. Shown are actives, neighbours in structure and some others; about 3% of the full set was active somewhere. Cut-off read from the data, not from the text of the source, unless noted: active = inhibition above about 17%; inactive = the rest.

SMILES	Wee1 stabilizer	NPY-Y2 PAM-ag	NPY-Y2 antag	NPY Y1 blocker	Hsp70 activator	NPY1 pot ag	NPY-Y1 ant conf	NPY2 antag ctr
Cc1cc(N2CCN(C)CC2)ccc1NC(=O)c1c2c(nc3ccccc13)CCN(Cc1ccccc1)C2	2.4	-13.7	/	4.0	-0.3	-25.6	/	/
CCCC(=O)Nc1c(-c2ccc(OC)cc2)c(=O)c2ccccc2n1C	1.2	-6.8	-0.4	0.3	0.2	7.3	/	/
CCOC(=O)C1=C(CNC(C)(C)CC(C)(C)C)NC(=O)NC1c1cccc([N+](=O)[O-])c1 (stereo not given)	-2.2	-10.7	/	14.8	-0.5	-3.6	/	/
Cc1c(C(c2cc3c(cc2Br)OCO3)c2c(C)n(C)n(-c3ccccc3)c2=O)c(=O)n(-c2ccccc2)n1C	-0.6	-14.8	6.2	29.2*	-0.1	13.4	2.6	8.4
Cc1c(/C=C/C(=O)c2ccc(C(C)C)cc2)cnn1C	0.7	19.6	/	1.7	-0.1	11.0	/	/
CCOc1nc(-c2ccc(Cl)cc2Cl)ccc1C#N	-1.2	-12.9	12.9	36.1*	0.0	-19.0	16.2	10.6
Brc1ccc(C2=Nn3c(nnc3-c3n[nH]c4c3CCC4)SC2)cc1	-0.6	-39.9	15.3	21.9*	0.2	-49.8	14.0	20.5*
COc1cc(/C=N/NC2=NC(C)(C)Cc3ccccc32)cc(OC)c1OC	4.2	-14.6	/	3.6	-0.1	4.3	/	/
NC(=O)C1CCN(Cc2nc(-c3cccs3)no2)CC1	-1.0	-3.5	/	/	/	9.3	/	/
CN(C)c1ccc(C(=S)N2CCN(Cc3ccccc3)CC2)cc1	4.0	-30.2	/	-1.7	-0.2	9.0	/	/
COC(=O)c1ccc(/C=N/NC(=O)CC(=O)NCc2cccnc2)cc1	-0.2	-13.1	/	-0.3	0.1	-1.8	/	/
CN1CCC(Oc2ccccc2Sc2ccc(C(F)(F)F)cc2)CC1	5.7	-10.2	15.9	29.8*	-0.1	-38.4	8.3	15.2
CCOC(=O)c1ccc(CNC(=O)CSc2nnnn2-c2ccc(Cl)cc2)o1	4.8	-14.5	8.3	20.4*	-0.2	-8.6	10.4	12.1
Cc1cc(C)nc(N2CCCC(C(=O)Nc3nnc(C)s3)C2)n1 (stereo not given)	-0.1	8.5	6.6	4.8	-0.5	4.4	/	/
C[C@@H]1CN(C(=O)c2nc3ccc(Cl)cn3c2CNCC[C@@H]2C[C@@H]3C=C[C@H]2C3)C[C@H](C)O1	-0.2	-16.4	/	23.9*	0.1	1.0	16.6	14.8
OCCN(CCO)c1ncnc2c1oc1ccc(Br)cc12	-0.3	-2.6	0.2	-1.7	-0.5	13.0	/	/
Cc1ccsc1C(=O)C1CCCN(Cc2cccn2-c2ccc(Cl)cn2)C1 (stereo not given)	2.8	-24.5	/	40.6*	-0.4	-35.7	41.7*	37.6*
Cc1ccc(-n2nc3c(=O)n(CC(=O)c4ccc(F)cc4)nc(C)c3c2C)cc1	-1.2	-19.3	1.3	-1.0	-0.1	-28.8	/	/
CC(CC(=O)NCC1CCCO1)c1ccccc1 (stereo not given)	0.8	18.9	1.4	1.4	-0.1	3.2	/	/
N=c1n(CCN2CCOCC2)c2ccccc2n1Cc1ccccc1Br	-3.1	0.7	11.3	20.6*	0.0	-12.2	3.3	5.2
CCN(Cc1ccccc1)C(c1cccc(C#N)c1)c1nnnn1C(C)(C)C (stereo not given)	1.5	-14.2	7.9	32.8*	-0.3	-13.7	3.5	5.3
Cc1ccc(S(=O)(=O)NCC(=O)N/N=C/c2ccccc2O)cc1	3.0	-11.8	/	2.3	0.3	-4.9	/	/
CCOC(=O)C1=C(C)N(C)C(=S)NC1c1ccccc1 (stereo not given)	2.5	-3.0	0.6	8.8	-0.1	-19.4	/	/
